The source of these data is PubChem BioAssay AID617 (SRMLSC, 2007).

Molecules are shown by their SMILES.

For this assay, the system named is E. coli BW25113 ΔtolC growth inhibition, OD615. The assay is described as follows: E. coli ΔtolC antibacterial growth inhibition – strain BW25113 ΔtolC::kan, dose response (AID 617). An outline of the steps: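 Material: E. coli BW25113 ΔtolC::kan bacteria; input: inoculum from 1:1000-diluted 1.5 h subculture; medium: kanamycin-containing LB broth, 50 µg/mL; dosing: compounds in serially diluted dose-response series; incubation: 20 h exposure at 37 °C; measured by: absorbance at 615 nm; control set: chloramphenicol control, 30 µM final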
As to `CC(C)(C)C(=O)Cn1c(=N)n(Cc2ccccc2)c2ccccc21`, the IC50 is 17.2 µM.
With `O=C(Oc1ccc2ccccc2c1Cl)N1CCCC1` the figure was 23.2 µM; with `COC(=O)CSc1nc(N2CCCCC2)c2c(c1C#N)CCCC2`, 12.6 µM.
With `Cc1ccccc1Cn1nc(C)c(NC(=O)c2noc3c2CCc2ccccc2-3)c1C` the figure was 12.1 µM; with `O=C(c1ccco1)N1CCN(c2ncnc3c2[nH]c2ccc(Br)cc23)CC1`, 44.5 µM; with `CCOc1ccc(NS(=O)(=O)c2ccc3[nH]cc(C(=O)NC(C)CC)c(=O)c3c2)cc1` (stereo not drawn), 11.1 µM.
As for `CCOC(=O)Cc1csc(NC(=O)c2ccc(S(=O)(=O)N3CCCCC3)cc2)n1`, the figure is 91.3 µM; as for `Fc1ccc(Cn2nnnc2C(c2cccs2)N2CCCCCC2)cc1` (stereo not drawn), 10.5 µM.
For `Cc1ccc(-c2csc3ncn(-n4c(C)ccc4C)c(=O)c23)o1`, the IC50 is 14.9 µM.
As for `Cc1ccc(C)n1-n1cnc2sc(-c3ccccc3)cc2c1=O`, the figure is 7.12 µM; as for `CC(C)(C)c1[nH]nc2c1C(Cc1ccccc1)C(C#N)=C(N)O2` (stereo not drawn), 31.7 µM; as for `O=C(c1ccc(COc2ccc(Cl)cc2)o1)N1CCN(Cc2ccc3c(c2)OCO3)CC1`, 5.35 µM.
As for `Cc1cc(S(=O)(=O)N2CCN(c3ccccc3C)CC2)ccc1F`, the figure is 14.6 µM; as for `CCOC(=O)C1CCCN(c2ncnc3c2cnn3-c2ccc(Cl)cc2)C1` (stereo not drawn), 9.92 µM; as for `O=S(=O)(NC1CCCC1)c1ccc(S(=O)(=O)N(Cc2cccs2)CC2CCCO2)cc1` (stereo not drawn), 21 µM.
For `CC(=Nc1ccc(O)cc1)c1sc2ccccc2c1O`, the IC50 is 0.89 µM.
With `Cc1ccc(NC(=O)c2ccccc2O)cc1` the figure was 16 µM.
As for `COc1ccc(-c2cc(C(=O)N3CC4(C)CC3CC(C)(C)C4)no2)cc1OC` (stereo not drawn), the figure is 14.1 µM; as for `Cc1cccnc1Nc1nc(-c2ccc(O)cc2O)cs1`, 17.8 µM; as for `Cc1cc(C)n(-c2nc3ccccc3nc2N2CCCCCC2)n1`, 18.4 µM.
As for `Cc1ccc(/C(O)=C2\C(=O)C(=O)N(c3cc(C)on3)C2c2cccc(Br)c2)cc1` (stereo not drawn), the figure is 13.8 µM; as for `O=c1ccsn1Cc1ccccc1`, 3.15 µM.
For the compound `O=C(c1cc(-c2ccccc2)on1)N1CCN(Cc2ccc3c(c2)OCO3)CC1`, the IC50 was 20.8 µM.
Regarding `Cc1ccc(-c2noc(CSc3nnnn3C3CCCCC3)n2)cc1`, the IC50 was 12.9 µM.
On to `Cc1cccc(Nc2nc(NCc3ccco3)nc(N3CCOCC3)n2)c1`, for which the half-inhibitory concentration (IC50) is 10.1 µM.
On to `COc1nc(N(c2ccccc2)c2ccccc2)nc(-n2ccnc2)n1`, for which the IC50 was 5.65 µM.
With `CCN(CC)c1nc(N)c2c(N)nc3c(c2c1C#N)CC(c1ccccc1)O3` (stereo not drawn) the figure was 6.58 µM; with `COc1ccccc1-n1c(=O)oc2ccc(Cl)cc2c1=O`, 1.49 µM.
With `NC1=NC(c2cn(-c3ccccc3)nc2-c2cccs2)n2c(nc3ccccc32)N1` (stereo not drawn) the figure was 16.4 µM; with `Oc1c(CN2CCCCC2)cc(COCc2ccccc2)c2cccnc12`, 13.2 µM.
With `Cc1ccccc1OCCCCc1c(C)n[nH]c1C` the figure was 3.74 µM.
With `CCOC(=O)C1CCN(C(=O)c2oc3ccc(S(=O)(=O)N4CCCCCC4)cc3c2C)CC1`, the IC50 is 21.6 µM.
With `Oc1ccccc1-c1nc(NCC2CCCO2)c2ccccc2n1` (stereo not drawn) the figure was 90.8 µM; with `CCOC(=O)c1c(-c2ccccc2)oc2ccc(OC(=O)N(C)C)cc12`, 9.1 µM.
As for `Clc1ccccc1OCc1nnc(-c2ccccc2Br)o1`, the figure is 12.4 µM; as for `CCCCc1ccc(Nc2nc(CCC)cc(=O)[nH]2)cc1`, 14.9 µM; as for `c1ccc(-c2nc(N3CCCCCC3)nc(-n3ccnc3)n2)cc1`, 7.72 µM.
For `Cc1nnc(SC(=O)N2c3ccccc3Sc3ccccc32)s1`, the 50% inhibitory concentration (IC50) is 14.6 µM.
As for `CC1CN(c2oc(COc3ccc(Cl)cc3Cl)nc2C#N)CC(C)O1` (stereo not drawn), the figure is 10.3 µM; as for `CCOC(=O)c1c(NC(=O)C(F)(OC)C(F)(F)F)sc(C(=O)N2CCCCC2)c1C` (stereo not drawn), 24.6 µM; as for `Brc1ccc(CSc2nnc(-c3cnccn3)n2Cc2ccco2)cc1`, 63.4 µM.
With `O=C(O)C1CC=CCC1C(=O)Nc1ccc(S(=O)(=O)N2CCCc3ccccc32)cc1` (stereo not drawn) the figure was 8.93 µM; with `N=c1n(CCN2CCOCC2)c2ccccc2n1CC(=O)c1ccc(Cl)c(Cl)c1`, 27.1 µM.
As to `O=C(c1cc2ccccc2o1)N1CCN(c2ccccc2Cl)CC1`, the IC50 is 9.9 µM.
As for `O=C1CN(C(=O)c2ccc(Br)o2)C(c2ccccc2)c2cc(Cl)ccc2N1` (stereo not drawn), the figure is 15.6 µM; as for `Cc1cccc(Cn2c(=O)n(Cc3ccco3)c(=O)c3ccccc32)c1`, 6.71 µM; as for `Cc1nn(-c2ccccc2)c2sc(-c3n[nH]c(=S)o3)cc12`, 4.43 µM.
As for `CC(C)c1ccc(OCc2nc(-c3ccccn3)no2)c(Br)c1`, the figure is 14.9 µM; as for `O=S(=O)(NCCSc1ccc(Cl)cc1)c1ccc2c(c1)OCCO2`, 8.89 µM.
Turning to `CCOC(=O)C1=C(N)OC2=C(C(=O)CCC2)C12C(=O)N1c3c(ccc(C)c32)C(C)=CC1(C)C` (stereo not drawn), the IC50 was 13.8 µM.
As for `N#Cc1nc(COc2ccc(Br)cc2)oc1NCCCn1ccnc1`, the figure is 23.7 µM; as for `Cc1cc(N2CCC(C)CC2)nc(-n2nc(C)cc2C)n1`, 5.18 µM.
As for `CCOC(=O)c1c(NC(=O)CN2CCCCC2)sc2c1CCN(C(=O)OCC)C2`, the figure is 10.7 µM; as for `CN(Cc1ccccc1)c1nc2c(c(=O)n(C)c(=O)n2C)n1CCCc1ccccc1`, 7.51 µM; as for `O=S(=O)(Nc1cccc2cccnc12)c1ccc(S(=O)(=O)N2CCCC2)cc1`, 15.3 µM.
With `Cc1csc(NC(=O)CSc2ncnc3c2cnn3-c2ccccc2Cl)n1` the figure was 16.4 µM; with `O=C(N1CCN(c2ccccc2F)CC1)C12CC3CC(CC(C3)C1)C2`, 18.6 µM; with `CCOC(=O)c1c(-c2ccccc2)nnn1-c1nc(OCC)nc(N2CCCCC2)n1`, 20.7 µM.
As for `O=C(COc1ccc(Cl)cc1)Nc1nnc(-c2ccc3c(c2)CCCC3)o1`, the IC50 is 0.25 µM.
In the case of `Cn1nc(-c2ccc(N3CCOCC3)c(NC(=O)COc3ccccc3)c2)c2ccccc2c1=O`, the half-inhibitory concentration (IC50) is 8.7 µM.
As for `COC(=O)c1ccc(Oc2nc(N3CCCCC3)nc(N3CCOCC3)n2)cc1`, the figure is 20.3 µM; as for `CCCCC(CC)CNC(=O)c1[nH]c(C)c(C(C)=O)c1C` (stereo not drawn), 1.28 µM.
For `CCSc1nnc(NC(=O)c2cccc(OCc3c(C)noc3C)c2)s1`, the IC50 was 10.8 µM.
With `COc1ccc(C2c3sc(=O)[nH]c3SC3C4CCC(C4)C23)cc1` (stereo not drawn) the figure was 10 µM; with `COc1ccc(-c2cnc(SCC(=O)Nc3cc(C)on3)n2Cc2ccco2)cc1`, 35.7 µM; with `Cc1ccc(O)c(C(=O)CC(=O)c2cccc(F)c2)c1`, 11.6 µM.
With `C=C(C)C1CCC(C)=C1COC(=O)Nc1ccccc1` (stereo not drawn) the figure was 12.2 µM.
For the compound `Cn1cccc1C(=O)Nc1nc(-c2ccccn2)cs1`, the IC50 is 2.42 µM.
As for `Cc1cc(-c2ccco2)c(C#N)c2nc3ccccc3n12`, the figure is 9.09 µM.
In the case of `CCC(C(=O)N1CCN(c2cccc(Cl)c2)CC1)c1ccccc1` (stereo not drawn), the IC50 was 14.2 µM.
As for `O=c1c2c(nc3c(-c4cccc5ccccc45)c[nH]n13)CCC2`, the figure is 7 µM; as for `CCCn1c2ccccc2c2nc3ccccc3nc21`, 73.4 µM.
With `O=C(CCSc1nnc2scc(-c3ccccc3)n12)Nc1nc(-c2ccccc2)ns1` the figure was 16.6 µM; with `CCn1c2ccccc2c2cc(C3C(C#N)=C(N)Oc4n[nH]c(COC)c43)ccc21` (stereo not drawn), 22.7 µM; with `COC(=O)c1sccc1NC(=O)c1csc(C)c1`, 23.1 µM.
With `O=C(c1ccc(COc2ccccc2Cl)o1)N1CCN(c2ccccc2)CC1`, the IC50 was 8.64 µM.
As for `CCOC(=O)c1sc2nc(CC(=O)OC)nc(N3CCN(c4ccccn4)CC3)c2c1C`, the figure is 25.1 µM; as for `CC(=O)OCC1=C(C(=O)O)N2C(=O)[C@@H](NC(=O)Cc3cccs3)[C@H]2SC1`, 1.01 µM.
As for `O=C(Nc1nnc(-c2ccc(Cl)cc2)o1)c1ccccc1Br`, the figure is 0.4 µM; as for `C=C(C)COc1ccc(-c2ncncc2Oc2ccc(OC)cc2)c(O)c1`, 14 µM; as for `O=C(c1noc2c1CCc1ccccc1-2)N1CCCc2ccccc21`, 12.2 µM.
With `N#C/C(=C\c1cccs1)Sc1nc2ccccc2s1` the figure was 9.02 µM.
As to `CCC(=NCc1ccc2c(c1)OCO2)c1c(O)n(C2CCCCC2)c(=O)[nH]c1=O`, the IC50 was 12 µM.
Regarding `Cc1ccc(C)c(C(=O)CSc2n[nH]c(-c3ccncc3)n2)c1`, the IC50 is 2 µM.
For the compound `Clc1ccc(C2=Nn3c(nnc3-c3n[nH]c4c3CCC4)SC2)cc1Cl`, the half-inhibitory concentration (IC50) is 11 µM.
As for `Fc1ccc(C(c2ccc(F)cc2)N2CCN(C/C=C/c3ccccc3)CC2)cc1`, the figure is 9.08 µM.
With `CN(Cc1ccccc1)Cc1nc2c(c(=O)n(C)c(=O)n2C)n1CCCc1ccccc1` the figure was 14.9 µM; with `c1ccc(Nc2nc(-c3cccs3)cs2)nc1`, 12.9 µM.
With `Cc1ccc2c(c1)c(C)c(C)n2CC(O)Cn1nc(C)c(Br)c1C` (stereo not drawn) the figure was 11.8 µM.
In the case of `COc1cc2ccccc2cc1C(=O)Nc1ccc(S(=O)(=O)Nc2cc(C)on2)cc1`, the IC50 was 10.7 µM.
With `CCCCN1C(=O)C2ON(c3ccccc3C)C(c3ccco3)C2C1=O` (stereo not drawn) the figure was 14.4 µM; with `O=C(c1ccccc1CCc1ccccc1)N1CCN(c2ccccn2)CC1`, 8.38 µM; with `COc1ccc(NS(=O)(=O)c2ccc3oc(Nc4ccc5c(c4)OCCO5)nc3c2)cc1`, 7.68 µM.
With `CCOC(=O)c1c(CN2CCOCC2)n(-c2ccccc2)c2ccc(O)cc12` the figure was 18.3 µM; with `Cc1cc(C)cc(-n2ccnc2SCC(=O)Nc2ccc3c(c2)OCCO3)c1`, 28.1 µM.
With `O=C(NC1CCCCC1)c1nc2c(nnn2Cc2ccccc2Cl)c(=O)[nH]1`, the IC50 was 6.11 µM.
As for `C=C(C)COc1ccc(-c2[nH]ncc2Oc2ccccc2OC)c(O)c1`, the figure is 5.72 µM; as for `COC(=O)c1sccc1NC(=O)c1ccc(Cl)s1`, 4.02 µM.

Usually IC50 stands for the concentration that inhibits the measured activity by half.
